# Tests used:
# [1] = biological target: Tyrosine-protein kinase BTK (Homo sapiens) (UniProt Q06187); assay: Binding affinity to wild-type human full length BTK (M1 to S659 residues) expressed in mammalian expression system assessed as residual binding level at 10000 nM by Kinomescan method relative to control
# In short: (§1)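 KINOMEScan competition binding panel run at 10,000 nM compound, with results expressed as percent of control binding. S(10) is the fraction of non-mutant kinases below 10% of control, out of 395 tested.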
# [2] = biological target: Receptor tyrosine-protein kinase erbB-4 (Homo sapiens) (UniProt Q15303); assay: Binding affinity to wild-type human partial length ERBB4 (L690 to K994 residues) expressed in bacterial expression system assessed as residual binding level at 10000 nM by Kinomescan method relative to control; in short: as §1
# Receptor tyrosine-protein kinase erbB-4 (Homo sapiens), sequence (Q15303 whole entry, the tested form may be a part): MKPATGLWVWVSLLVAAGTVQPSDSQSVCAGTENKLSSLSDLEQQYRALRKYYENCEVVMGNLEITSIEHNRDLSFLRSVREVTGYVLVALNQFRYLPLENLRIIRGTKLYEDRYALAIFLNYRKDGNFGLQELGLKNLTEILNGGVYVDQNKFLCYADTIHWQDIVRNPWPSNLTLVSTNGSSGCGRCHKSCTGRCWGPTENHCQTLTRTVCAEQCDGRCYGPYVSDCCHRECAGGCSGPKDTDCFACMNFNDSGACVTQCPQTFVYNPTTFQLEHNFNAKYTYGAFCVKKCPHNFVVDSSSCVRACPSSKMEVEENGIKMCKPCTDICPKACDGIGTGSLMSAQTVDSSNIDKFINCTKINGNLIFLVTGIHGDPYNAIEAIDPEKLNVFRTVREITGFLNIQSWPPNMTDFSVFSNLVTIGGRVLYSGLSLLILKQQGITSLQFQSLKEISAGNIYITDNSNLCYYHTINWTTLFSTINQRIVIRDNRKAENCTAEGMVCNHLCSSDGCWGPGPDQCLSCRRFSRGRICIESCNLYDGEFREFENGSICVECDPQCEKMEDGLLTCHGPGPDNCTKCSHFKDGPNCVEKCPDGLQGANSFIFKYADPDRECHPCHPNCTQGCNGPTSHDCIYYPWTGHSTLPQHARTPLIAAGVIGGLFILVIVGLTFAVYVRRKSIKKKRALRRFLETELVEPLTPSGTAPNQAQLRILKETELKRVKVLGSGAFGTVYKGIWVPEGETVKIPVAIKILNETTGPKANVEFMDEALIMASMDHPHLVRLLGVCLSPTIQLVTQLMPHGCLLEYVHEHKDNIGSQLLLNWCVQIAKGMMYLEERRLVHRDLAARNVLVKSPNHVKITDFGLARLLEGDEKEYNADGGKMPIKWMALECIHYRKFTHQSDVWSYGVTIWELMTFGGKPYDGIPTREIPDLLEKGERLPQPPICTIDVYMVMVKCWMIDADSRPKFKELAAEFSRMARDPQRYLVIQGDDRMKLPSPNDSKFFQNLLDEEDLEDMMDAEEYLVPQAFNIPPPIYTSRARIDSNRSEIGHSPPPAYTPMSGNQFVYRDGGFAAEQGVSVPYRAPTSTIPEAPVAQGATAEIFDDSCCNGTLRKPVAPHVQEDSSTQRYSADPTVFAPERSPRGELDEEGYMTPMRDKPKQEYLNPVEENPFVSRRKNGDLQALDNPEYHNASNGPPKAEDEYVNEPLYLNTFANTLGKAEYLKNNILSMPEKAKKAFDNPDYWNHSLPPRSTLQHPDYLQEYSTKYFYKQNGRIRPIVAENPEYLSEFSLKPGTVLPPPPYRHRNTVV
# Tyrosine-protein kinase BTK (Homo sapiens), sequence (Q06187 whole entry, the tested form may be a part): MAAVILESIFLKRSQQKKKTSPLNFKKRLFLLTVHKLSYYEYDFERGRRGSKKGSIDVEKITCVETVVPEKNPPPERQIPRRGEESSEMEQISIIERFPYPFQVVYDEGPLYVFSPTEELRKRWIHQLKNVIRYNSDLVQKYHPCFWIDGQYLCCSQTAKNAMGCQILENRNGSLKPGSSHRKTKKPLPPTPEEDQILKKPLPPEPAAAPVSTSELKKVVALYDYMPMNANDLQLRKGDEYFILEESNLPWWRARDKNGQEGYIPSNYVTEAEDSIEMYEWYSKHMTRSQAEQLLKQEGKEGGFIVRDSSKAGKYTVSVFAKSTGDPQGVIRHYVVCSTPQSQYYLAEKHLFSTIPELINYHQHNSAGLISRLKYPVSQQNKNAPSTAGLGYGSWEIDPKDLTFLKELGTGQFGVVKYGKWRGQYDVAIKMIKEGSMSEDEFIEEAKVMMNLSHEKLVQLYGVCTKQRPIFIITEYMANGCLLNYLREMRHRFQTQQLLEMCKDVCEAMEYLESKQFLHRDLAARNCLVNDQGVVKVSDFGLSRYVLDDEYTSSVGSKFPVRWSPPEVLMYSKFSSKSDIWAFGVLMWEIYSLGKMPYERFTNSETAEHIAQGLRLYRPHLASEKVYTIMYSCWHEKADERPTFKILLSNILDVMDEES
compound,measurement,setting,value
CN(C)C/C=C/C(=O)Nc1cccc(-c2c(-c3ccccc3)oc3ncnc(N[C@H](CO)c4ccccc4)c23)c1,Activity,[1],3%
same,Activity,[2],0.05%

# — ChEMBL document CHEMBL4414600, “Discovery of a Furanopyrimidine-Based Epidermal Growth Factor Receptor Inhibitor (DBPR112) as a Clinical Candidate for the Treatment of Non-Small Cell Lung Cancer” (J Med Chem, 2019)
